Experiment [1] in a line: inhibitors of TNFa-induced NFkB p65 translocation, primary screen, imaging, HUVEC, MLSMR starter and 10KST1 sets (AID 438;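 active = inhibition above 20% together with a positive visual image hit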;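 also: compound added about 3h40 before a 20 min TNFalpha stimulation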;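 as to inhibition: signal is the nuclear over cytoplasmic p65 intensity ratio per well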). The note with it: HUVEC TNFa-induced p65 nuclear translocation; cell count: measured here: nuclei count (cytotoxicity indicator), at 2.08 µM; inhibition: at 2 µM, stronger effect = higher value, 0% TNFa-plus-vehicle, 100% no-TNFa wells.
Experiment [2] is described as follows: reduction of polyQ htt aggregates in cells – imaging, exon1htt(103Q)mCFP cells, high-content imaging, primary screen (AID 483;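 active = visual image review flags a hit and inhibition of aggregation exceeds 20%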;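 also: compound exposure lasted 3 days before fixation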;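 as to nuclei count: percent of the per-plate median nuclei count of sample wells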). Particulars: exon1htt(103Q)mCFP cell line, aggregate imaging, at 2 µM; inhibition of aggregation: stronger effect = higher value; nuclei count: measured here: cell count, toxicity.
A short description of experiment [3]: endothelial E-selectin expression blockers – imaging, HUVEC, immunofluorescence, MLSMR starter and 10KST1 sets, primary screen (AID 487;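 active = visually confirmed hit in the image check and inhibition above 20%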;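 as to inhibition: signal is fraction of cell area covered by stained E-selectin grains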;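 as to nuclei count: 100% = median nuclei count of all wells on the same plate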). The note with it: HUVEC TNFalpha-induced E-selectin immunofluorescence imaging, at 2 µM; inhibition: stronger effect = higher value; nuclei count: measured here: cell number, toxicity.
Experiment [4] concerns the target Voltage-gated potassium channel subunit beta-2 (Rattus norvegicus) (UniProt P62483). As to the kind of experiment: inhibitors of rat Kvbeta2 reductase activity – biochemical, NADPH fluorescence, primary screen (AID 622;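 active = fluorescence slope higher than the sample average by over 3 SD, cut at about -0.22 in these data, passing the limit was not always enough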;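 also: slope of raw intensity against log time taken from 70 to 1610 s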). The note with it: recombinant KvBeta, 4-cyanobenzaldehyde reduction, at 10 µM, stronger effect = higher value.
Experiment [5] shares this target. As to the kind of experiment: enhancers of rat Kvbeta2 NADPH turnover – biochemical, NADPH fluorescence, primary screen (AID 623;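 active = NADPH fluorescence slope more negative than the mean of all samples by about 3 SD, 99.7% confidence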;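 also: fluorescence intensity change per second fitted from 20 to 320 s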). Particulars: Recombinant KvBeta, NADPH fluorescence decrease slope, 10 min; at 10 µM; stronger effect = lower value.
The target of experiment [6] is Muscarinic acetylcholine receptor M4 (Homo sapiens) (UniProt P08173). Description: M4-linked GIRK flux change, two-sided – cell-based, HEK293 M4/GIRK, thallium flux, BTC-AM, M4 allosteric agonist project, primary screen (AID 625;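 active = fluorescence slope after compound addition differing from the mean of all tested samples at 99.7% confidence, mostly higher but some lower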;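 also: thallium influx through GIRK channels coupled to M4 in HEK293 cells with BTC-AM dye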). Particulars: at 10 µM, actives lie on both sides. In short, it runs like this:
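Material – HEK293 cells with M4 receptor and GIRK channels · Buffer or medium – pH 7.3 thallium assay buffer · Doses – one dose, 10 µM final · Timing – cells overnight at 37 °C, BTC-AM loading 1 h, reads 2 min total · Measured by – kinetic fluorescence with BTC-AM dye · Controls – carbachol and DMSO controls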

Experiment [7] in a line: blockers of RIG-like receptor reporter activation – cell-based, Sendai virus stimulus, luciferase, 10K MLSCN set, TLR/RLR signaling modifier project, primary screen (AID 602276).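 Also: firefly luciferase from ISG56 promoter only with Renilla not read in this screen; 0% = Sendai virus plus DMSO and 100% = medium plus DMSO without virus.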 Particulars: HEK293 RL24 IRF3 luciferase reporter, at 10 µM, stronger effect = higher value.
A short description of experiment [8]: TLR3 IRF3 reporter activation blockers – cell-based, poly I:C stimulus, luciferase, 10K MLSCN set, primary screen (AID 602277;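 active = inhibition of the reporter signal at or above 50%; inactive = inhibition below 50%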). The note with it: HEK293-TLR3 RL24 IRF3 luciferase reporter, at 10 µM, stronger effect = higher value. In general terms: Reporter assays use an easily measured gene product as a stand-in for the process of interest.

Molecules are shown by their SMILES. The source made the active and inactive calls.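 The calls were made as follows, unless noted: active = inhibition at or above 50% at 10 µM; inactive = inhibition below 50%.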

Chain of Voltage-gated potassium channel subunit beta-2 (Rattus norvegicus) (P62483 whole entry, looked up): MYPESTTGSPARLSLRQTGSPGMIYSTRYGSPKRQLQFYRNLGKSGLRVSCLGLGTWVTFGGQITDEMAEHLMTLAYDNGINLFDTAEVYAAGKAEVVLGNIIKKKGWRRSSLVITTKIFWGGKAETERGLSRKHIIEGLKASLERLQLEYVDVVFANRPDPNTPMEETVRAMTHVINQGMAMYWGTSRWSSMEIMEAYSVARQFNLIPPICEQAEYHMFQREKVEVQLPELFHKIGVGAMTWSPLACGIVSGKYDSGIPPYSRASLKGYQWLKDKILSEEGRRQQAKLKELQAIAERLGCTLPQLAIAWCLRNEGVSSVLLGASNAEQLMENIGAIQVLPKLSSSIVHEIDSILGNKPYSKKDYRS
Chain of Muscarinic acetylcholine receptor M4 (Homo sapiens) (P08173 whole entry, looked up): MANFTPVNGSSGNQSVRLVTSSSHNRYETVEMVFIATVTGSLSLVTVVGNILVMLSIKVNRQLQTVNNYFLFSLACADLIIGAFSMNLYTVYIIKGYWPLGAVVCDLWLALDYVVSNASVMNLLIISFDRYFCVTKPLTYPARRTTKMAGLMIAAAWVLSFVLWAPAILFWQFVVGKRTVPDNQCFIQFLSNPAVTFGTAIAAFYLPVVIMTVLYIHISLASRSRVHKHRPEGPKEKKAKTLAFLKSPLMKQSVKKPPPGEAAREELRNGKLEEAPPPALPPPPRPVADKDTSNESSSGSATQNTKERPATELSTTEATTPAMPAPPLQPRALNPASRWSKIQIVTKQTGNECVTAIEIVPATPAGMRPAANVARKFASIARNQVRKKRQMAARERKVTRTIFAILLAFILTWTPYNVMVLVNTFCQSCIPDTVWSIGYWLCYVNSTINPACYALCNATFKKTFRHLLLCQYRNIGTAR

On to `O=c1[nH]c(SCc2cc(=O)n3ccccc3n2)nc2c1CCC2`, for which the cell count in experiment [1] was found to be 681. Also, the inhibition was -8.4% (inactive) in experiment [1], -123% (inactive) in experiment [3], 16.7% (inactive) in experiment [7] and 20.7% (inactive) in experiment [8]. Besides, in experiment [2], the inhibition of aggregation is -47.8% (inactive). Also, the nuclei count in experiment [2] turned out to be 87.5%; in experiment [3] it was 106%. Further, the fluorescence slope in experiment [4] is -0.381 (inactive); in experiment [6], 0.00602 (inactive). Besides, the NADPH fluorescence slope in experiment [5] is 2.3e-05 (inactive).

With `COc1ccc(CN2C(=O)c3ccccc3C2C(=O)NC2CCCC2)c(OC)c1` (centres undefined), the cell count in experiment [1] is 671. Besides, the inhibition in experiment [1] is -4.8% (inactive); in experiment [3] it was -53.3% (inactive); in experiment [7], 14.9% (inactive); in experiment [8], 9.49% (inactive). For the same compound, the inhibition of aggregation in experiment [2] was 8.3% (inactive). Also, the nuclei count was 87.1% in experiment [2] and 112% in experiment [3]. For the same compound, the fluorescence slope in experiment [4] is -0.443 (inactive); in experiment [6], 0.00535 (inactive). The NADPH fluorescence slope in experiment [5] is -4.9e-05 (inactive).

In the case of `O=c1cc(CSc2nnc(COc3ccc(Cl)cc3)o2)c2ccccc2[nH]1`, in experiment [1], the cell count was 544. The inhibition in experiment [1] was -6.2% (inactive); in experiment [3] it was -46.6% (inactive); in experiment [7], 1.93% (inactive); in experiment [8] it was -11.9% (inactive). Also, the inhibition of aggregation in experiment [2] is 8% (inactive). The nuclei count in experiment [2] was determined as 98.4%; in experiment [3], 153%. Further, the figures for the fluorescence slope in experiment [4] and in experiment [6] were -0.497 (inactive) and 0.00464 (inactive), respectively. In experiment [5], the NADPH fluorescence slope is 7.1e-08 (inactive).

On to `COc1cccc(NC(=O)Cc2nnc(SCC(=O)c3ccccc3)n2C)c1`, for which the cell count in experiment [1] was 454. Moreover, the inhibition was 9.7% (inactive) in experiment [1], -39.3% (inactive) in experiment [3], 3.81% (inactive) in experiment [7] and 10.1% (inactive) in experiment [8]. Further, in experiment [2], the inhibition of aggregation was -12.5% (inactive). Also, the nuclei count in experiment [2] is 88.6%; in experiment [3], 91.8%. The fluorescence slope in experiment [4] is -0.5 (inactive); in experiment [6] it was 0.0063 (inactive). In addition, in experiment [5], the NADPH fluorescence slope was 1.7e-05 (inactive).

As for `COCCn1c(=NC(=O)CSC(C)=O)sc2cc(F)ccc21`, in experiment [1], the cell count stood at 426. Also, the inhibition in experiment [1] was -6.2% (inactive); in experiment [3], -22% (inactive); in experiment [7] it was 13.7% (inactive); in experiment [8] it was 22.7% (inactive). In addition, the inhibition of aggregation in experiment [2] is 33.6% (inactive). Moreover, the nuclei count was 93.7% in experiment [2] and 106% in experiment [3]. In addition, the figures for the fluorescence slope in experiment [4] and in experiment [6] were -0.379 (inactive) and 0.00556 (inactive), respectively. In experiment [5], the NADPH fluorescence slope is 4.1e-05 (inactive).

For `Cn1c(-c2ccc(F)cc2)cnc1NCc1ccccc1`, in experiment [1], the cell count stood at 710. Also, the inhibition in experiment [1] is -2.3% (inactive); in experiment [3], -25.9% (inactive); in experiment [7], 6.58% (inactive); in experiment [8] it was -8.43% (inactive). Besides, the inhibition of aggregation in experiment [2] is 21% (inactive). For the same compound, the nuclei count in experiment [2] worked out at 74.6%; in experiment [3], 125%. Moreover, the fluorescence slope is -0.471 (inactive) in experiment [4] and 0.0028 (inactive) in experiment [6]. Also, the NADPH fluorescence slope in experiment [5] was -3e-06 (inactive).

As to `Cc1cc(NC(=O)C23CCC(C)(c4nc5cc(Cl)c(Cl)cc5nc42)C3(C)C)no1` (centres undefined), the cell count in experiment [1] worked out at 409. In addition, the inhibition in experiment [1] is 4.3% (inactive); in experiment [3] it was -116% (inactive); in experiment [7], 12.2% (inactive); in experiment [8], 15.9% (inactive). For the same compound, in experiment [2], the inhibition of aggregation was 7.4% (inactive). Moreover, the nuclei count in experiment [2] worked out at 104%; in experiment [3], 92.1%. In addition, the values for the fluorescence slope in experiment [4] and in experiment [6] were -0.577 (inactive) and 0.00686 (inactive), respectively. Further, in experiment [5], the NADPH fluorescence slope is -4.4e-05 (inactive).

For the compound `CC(C)CNC(=O)C1C2C=CC(C2)C1C(=O)O` (centres undefined), in experiment [1], the cell count was 456. The inhibition in experiment [1] was -2.9% (inactive); in experiment [3], -33.7% (inactive); in experiment [7], 13.4% (inactive); in experiment [8] it was 20.4% (inactive). Besides, in experiment [2], the inhibition of aggregation is -8.2% (inactive). For the same compound, the nuclei count in experiment [2] amounted to 98.4%; in experiment [3] it was 128%. The fluorescence slope is -0.535 (inactive) in experiment [4] and 0.00535 (inactive) in experiment [6]. In addition, the NADPH fluorescence slope in experiment [5] is -4e-05 (inactive).

In the case of `Cc1ccccc1NS(=O)(=O)c1ccc(NC(=O)c2ccco2)cc1`, the cell count in experiment [1] was 349. In addition, the inhibition in experiment [1] was 1.1% (inactive); in experiment [3], -24.6% (inactive); in experiment [7], 15.3% (inactive); in experiment [8], 13.6% (inactive). Also, the inhibition of aggregation in experiment [2] is 5.8% (inactive). Also, the figures for the nuclei count in experiment [2] and in experiment [3] were 94.7% and 119%, respectively. The fluorescence slope in experiment [4] is -0.587 (inactive); in experiment [6], 0.00578 (inactive). Also, the NADPH fluorescence slope in experiment [5] is 1.9e-07 (inactive).

As for `Cc1nc(SCC(=O)NCc2ccco2)c2c(C)c(C)sc2n1`, in experiment [1], the cell count was determined as 709. For the same compound, the inhibition is -4% (inactive) in experiment [1], -4.2% (inactive) in experiment [3], 17.4% (inactive) in experiment [7] and 17.9% (inactive) in experiment [8]. The inhibition of aggregation in experiment [2] was 15.2% (inactive). The nuclei count in experiment [2] was 85.7%; in experiment [3], 112%. Further, the figures for the fluorescence slope in experiment [4] and in experiment [6] were -0.558 (inactive) and 0.00596 (inactive), respectively. Further, the NADPH fluorescence slope in experiment [5] is -3.9e-05 (inactive).

Consider `c1ccc2c(c1)C(=Nn1cnnc1)c1ccccc1-2`, for which the cell count in experiment [1] came out at 606. Further, the inhibition in experiment [1] is -3.4% (inactive); in experiment [3], -107% (inactive); in experiment [7], 10.6% (inactive); in experiment [8], 11% (inactive). Besides, in experiment [2], the inhibition of aggregation was 15.7% (inactive). The nuclei count in experiment [2] is 101%; in experiment [3], 122%. The values for the fluorescence slope in experiment [4] and in experiment [6] were -0.448 (inactive) and 0.00319 (inactive), respectively. For the same compound, the NADPH fluorescence slope in experiment [5] is -6.8e-05 (inactive).

Regarding `CC(=O)Nc1nc(-c2ccccc2)nc(C)c1C(C)=O`, in experiment [1], the cell count worked out at 366. Also, the inhibition is 8% (inactive) in experiment [1], 32.4% (inactive) in experiment [3], -8.51% (inactive) in experiment [7] and 2.89% (inactive) in experiment [8]. Besides, in experiment [2], the inhibition of aggregation is 15% (inactive). Further, the nuclei count was 88.5% in experiment [2] and 87.6% in experiment [3]. For the same compound, the figures for the fluorescence slope in experiment [4] and in experiment [6] were -0.572 (inactive) and 0.0072 (inactive), respectively. The NADPH fluorescence slope in experiment [5] was 2e-05 (inactive).

Turning to `CC1CCN(CC(O)COC2CCC(C(C)(C)C)CC2)CC1` (centres undefined), the cell count in experiment [1] amounted to 719. The inhibition in experiment [1] was -6.8% (inactive); in experiment [3], -11.7% (inactive); in experiment [7], 6.5% (inactive); in experiment [8] it was -5.56% (inactive). For the same compound, in experiment [2], the inhibition of aggregation was 1.9% (inactive). Also, the nuclei count in experiment [2] came out at 118%; in experiment [3], 111%. Besides, the fluorescence slope in experiment [4] is -0.453 (inactive); in experiment [6], 0.00347 (inactive). The NADPH fluorescence slope in experiment [5] is -0.000251 (inactive).

With `Cc1ccc(Cn2ccc(NC(=O)c3noc4c3CCCC4)n2)cc1`, the cell count in experiment [1] turned out to be 246. Also, the inhibition was -0.8% (inactive) in experiment [1], 44.7% (inactive) in experiment [3], 10% (inactive) in experiment [7] and -98.2% (inactive) in experiment [8]. Moreover, the inhibition of aggregation in experiment [2] is -6.8% (inactive). In addition, the figures for the nuclei count in experiment [2] and in experiment [3] were 97.7% and 117%, respectively. In addition, the fluorescence slope is -0.539 (inactive) in experiment [4] and 0.00747 (inactive) in experiment [6]. The NADPH fluorescence slope in experiment [5] was -3.2e-05 (inactive).

The inhibition is the relative decrease from the control value, in per cent.

The values are drawn from PubChem BioAssay.
